Laboratory results published in ChEMBL document CHEMBL1155247, “SAR and biological evaluation of SEN12333/WAY-317538: Novel alpha 7 nicotinic acetylcholine receptor agonist” (Bioorg Med Chem, 2009).
The source made the active and inactive calls. The calls are words filed in the database; no cut-off is given here.

Assays:
[1] = target: T1, Neuronal acetylcholine receptor subunit alpha-7 (Rattus norvegicus, UniProt Q05941); assay: Agonist activity at rat alpha7 nAChR expressed in rat GH4C1 cells assessed as calcium flux by FLIPR assay; format: functional, cell-based, GH4-C1
T1 sequence (Q05941 whole entry): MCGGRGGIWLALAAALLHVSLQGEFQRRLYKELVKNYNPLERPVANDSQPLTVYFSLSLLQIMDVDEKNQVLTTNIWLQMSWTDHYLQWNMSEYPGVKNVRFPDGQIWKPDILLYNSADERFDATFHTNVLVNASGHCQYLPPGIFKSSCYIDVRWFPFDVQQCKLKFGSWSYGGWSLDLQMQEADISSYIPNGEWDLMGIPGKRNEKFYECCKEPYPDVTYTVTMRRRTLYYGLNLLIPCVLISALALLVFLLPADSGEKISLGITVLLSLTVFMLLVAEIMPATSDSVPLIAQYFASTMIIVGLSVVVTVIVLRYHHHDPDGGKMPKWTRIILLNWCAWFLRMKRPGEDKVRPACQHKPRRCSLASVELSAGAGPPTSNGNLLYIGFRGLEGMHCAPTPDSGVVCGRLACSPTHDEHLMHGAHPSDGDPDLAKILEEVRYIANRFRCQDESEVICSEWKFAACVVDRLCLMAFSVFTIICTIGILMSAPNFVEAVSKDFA
How it was run: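 GH4C1 cells stably expressing rat α7, 1 × 10^5 cells/well, cultured 24 h. Loaded 40 min at 37 °C with 4 µM Fluo-4-AM in HBSS-20 mM HEPES pH 7.4 with probenecid. FLIPR calcium flux read after first compound addition (1 min at 1 s, then every 30 s for 10 min). MAX–MIN signal normalized to positive control; EC50 by sigmoidal variable-slope fit.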

[2] = target: T1, Neuronal acetylcholine receptor subunit alpha-7; assay: (§1) Activity at rat alpha7 nAChR expressed in rat GH4C1 cells by patch clamp technique; format: cell-based, GH4-C1
How it was run: (§2)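 GH4C1 cells stably expressing rat α7 were pretreated with 0.5 mM Na-butyrate for 2 days. Whole-cell clamp at −60 mV; pipette contained K-gluconate, EGTA, ATP. Agonist or acetylcholine applied by fast perfusion in HBSS + 10 mM HEPES as 500 ms pulses at 10 s intervals, sampled at 1 kHz. Peak amplitude and charge measured; EC50 from concentration–response curves.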

[3] = target: Neuronal acetylcholine receptor subunit alpha-7 (Rattus norvegicus) (UniProt Q05941); assay: as §1; format: cell-based; conditions: GH4-C1; how it was run: as §2
Sequence of Neuronal acetylcholine receptor subunit alpha-7 (Rattus norvegicus) (Q05941 whole entry): as above

[4] = target: Neuronal acetylcholine receptor; alpha4/beta2 (Homo sapiens) (UniProt P17787+P43681); assay: Inhibition of alpha4beta2 nAChR at 10 uM; format: protein-complex assay
[5] = Cmax in Wistar rat at 10 mg/kg, ip; format: ADME, organism-based; parameters: dose 10 mg/kg, route intraperitoneal; conditions: in vivo
How it was run: (§3)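 Male Wistar rats, 6–8 weeks, 200–250 g, given a single 10 mg/kg ip dose at time 0. Plasma and brain were sampled at 0, 0.5, 1 and 3 h. Plasma was protein-precipitated with acetonitrile containing internal standard. Brain was homogenized and extracted with methanol. Analysis by LC–MS/MS; detection limits 1 ng/mL plasma and 10 ng/g brain.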

Rattus norvegicus [6] = assay: Cognitive enhancing effect in Wistar rat assessed as minimized spontaneous decay of episodic memory at 3 mg/kg, ip after 24 hrs by novel-object recognition test
hERG (KCNH2) = hERG (KCNH2) (Homo sapiens, UniProt Q12809); assay: Inhibition of human ERG expressed in CHO cells at 1 uM; format: cell-based; conditions: CHO cells expressing human ERG
Sequence of hERG (KCNH2) (Q12809 whole entry): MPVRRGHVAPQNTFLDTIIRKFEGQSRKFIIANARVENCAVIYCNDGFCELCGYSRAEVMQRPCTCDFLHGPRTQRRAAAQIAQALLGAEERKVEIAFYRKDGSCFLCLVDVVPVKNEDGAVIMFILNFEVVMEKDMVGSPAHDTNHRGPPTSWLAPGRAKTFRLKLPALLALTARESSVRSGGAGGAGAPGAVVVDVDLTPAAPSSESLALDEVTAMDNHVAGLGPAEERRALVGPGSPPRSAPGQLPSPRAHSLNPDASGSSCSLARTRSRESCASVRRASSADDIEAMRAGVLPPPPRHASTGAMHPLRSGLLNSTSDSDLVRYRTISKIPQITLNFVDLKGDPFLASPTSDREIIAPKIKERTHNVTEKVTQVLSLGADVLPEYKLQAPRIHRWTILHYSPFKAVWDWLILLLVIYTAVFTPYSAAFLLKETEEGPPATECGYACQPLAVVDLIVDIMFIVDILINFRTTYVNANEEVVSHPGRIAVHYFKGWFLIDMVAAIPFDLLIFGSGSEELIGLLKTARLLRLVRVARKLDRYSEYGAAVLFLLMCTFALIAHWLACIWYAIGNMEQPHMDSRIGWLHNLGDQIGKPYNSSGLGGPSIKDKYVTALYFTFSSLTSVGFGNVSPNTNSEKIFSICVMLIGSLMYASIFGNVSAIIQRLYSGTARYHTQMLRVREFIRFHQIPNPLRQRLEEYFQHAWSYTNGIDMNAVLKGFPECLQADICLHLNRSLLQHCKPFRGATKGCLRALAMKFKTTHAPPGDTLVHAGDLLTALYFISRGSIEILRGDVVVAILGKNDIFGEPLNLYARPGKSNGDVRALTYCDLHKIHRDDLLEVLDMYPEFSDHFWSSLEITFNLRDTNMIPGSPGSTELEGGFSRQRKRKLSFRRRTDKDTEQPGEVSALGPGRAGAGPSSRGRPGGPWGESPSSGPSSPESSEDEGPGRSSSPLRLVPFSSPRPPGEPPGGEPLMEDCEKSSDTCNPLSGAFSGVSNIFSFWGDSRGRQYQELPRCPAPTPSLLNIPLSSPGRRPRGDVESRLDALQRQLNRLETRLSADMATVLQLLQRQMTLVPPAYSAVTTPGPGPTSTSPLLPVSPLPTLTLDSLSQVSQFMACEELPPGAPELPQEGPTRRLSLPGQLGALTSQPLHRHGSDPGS

Rattus norvegicus [7] = assay: Inhibition of scopolamine-induced immediate working memory deficit in Wistar rat at 1 to 10 mg/kg, ip after 48 hrs by novel-object recognition test; format: functional, organism-based
[8] = target: Histamine H3 receptor (Homo sapiens) (UniProt Q9Y5N1); assay: Binding affinity to histamine H3 receptor expressed in HEK293 cells at 10 uM; format: cell-based
Sequence of Histamine H3 receptor (Homo sapiens) (Q9Y5N1 whole entry): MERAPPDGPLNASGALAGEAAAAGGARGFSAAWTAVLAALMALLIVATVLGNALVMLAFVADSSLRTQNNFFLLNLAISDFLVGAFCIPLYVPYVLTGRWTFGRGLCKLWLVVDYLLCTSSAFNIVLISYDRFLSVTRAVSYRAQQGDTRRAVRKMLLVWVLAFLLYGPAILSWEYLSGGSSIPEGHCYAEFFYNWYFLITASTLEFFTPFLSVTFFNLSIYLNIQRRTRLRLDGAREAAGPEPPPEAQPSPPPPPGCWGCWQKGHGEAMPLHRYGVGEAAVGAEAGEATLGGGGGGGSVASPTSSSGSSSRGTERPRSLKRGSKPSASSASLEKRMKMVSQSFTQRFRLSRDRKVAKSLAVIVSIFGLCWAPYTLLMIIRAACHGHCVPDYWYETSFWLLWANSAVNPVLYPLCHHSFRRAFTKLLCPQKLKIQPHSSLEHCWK

Rattus norvegicus [9] = assay: AUC (last) in Wistar rat at 10 mg/kg, ip; format: ADME, organism-based, Plasma; parameters: time 0 - last, dose 10 mg/kg, route intraperitoneal; conditions: in vivo; how it was run: as §3
[10] = Half life in Wistar rat at 10 mg/kg, ip; format: ADME, organism-based; parameters: dose 10 mg/kg, route intraperitoneal; conditions: in vivo; how it was run: as §3
[11] = target: T2, 5-hydroxytryptamine receptor 3A (Homo sapiens) (UniProt P46098); assay: Activity at human 5HT3 receptor expressed in human HEK293 cells assessed as calcium flux by FLIPR assay
T2 sequence (whole entry): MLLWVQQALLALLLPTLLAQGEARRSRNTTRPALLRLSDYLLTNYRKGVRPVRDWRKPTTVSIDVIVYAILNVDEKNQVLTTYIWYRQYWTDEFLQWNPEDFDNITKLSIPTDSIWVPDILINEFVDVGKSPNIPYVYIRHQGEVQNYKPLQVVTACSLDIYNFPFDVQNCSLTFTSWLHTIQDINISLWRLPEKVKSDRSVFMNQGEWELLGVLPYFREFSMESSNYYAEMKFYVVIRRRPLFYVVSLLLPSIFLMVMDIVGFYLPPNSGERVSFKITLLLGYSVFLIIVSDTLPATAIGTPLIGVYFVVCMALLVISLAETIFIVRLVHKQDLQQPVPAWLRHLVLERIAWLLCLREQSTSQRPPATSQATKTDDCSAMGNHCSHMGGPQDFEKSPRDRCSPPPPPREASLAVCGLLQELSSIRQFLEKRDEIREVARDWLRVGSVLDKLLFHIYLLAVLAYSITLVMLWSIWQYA

[12] = target: Acetylcholine receptor; alpha1/beta1/delta/gamma (Homo sapiens) (UniProt P02708+P07510+P11230+Q07001); assay: Activity at alpha-1-beta-1-gamma-delta nAChR in human TE671 cells assessed as effect on membrane potential by FLIPR assay; format: cell-based; conditions: TE-671
How it was run: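 TE671 rhabdomyosarcoma cells, as endogenous muscle nAChR, were plated at 5 × 10^4 cells/well 24 h before assay. Loaded with membrane-potential dye in HBSS for 60 min at rt, then read on FLIPR with 10 s baseline before compound addition. First-addition signal taken as SUM of fluorescence, normalized to 1 µM epibatidine. EC50 from sigmoidal variable-slope fit.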

[13] = target: T1, Neuronal acetylcholine receptor subunit alpha-7; assay: Displacement of [3H]epibatidine from rat alpha7 nAChR expressed in rat GH4C1 cells; format: cell-based, GH4-C1
How it was run: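 Membranes from GH4C1 cells expressing rat α7 were incubated with 5 nM [3H]-epibatidine in 50 mM HEPES pH 7.4 with KCl, NaCl and MgCl2, for 1 h at 23 °C. Nonspecific binding defined with 300 µM nicotine. Bound ligand separated by GF/B filtration with five washes in ice-cold buffer.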

Rattus norvegicus [14] = assay: Inhibition of MK-801-induced immediate working memory deficit in Long Evans rat at 1 to 10 mg/kg, ip after 48 hrs by novel-object recognition test
[15] = Ratio of drug level from brain to plasma in Wistar rat at 10 mg/kg, ip; format: ADME, organism-based; parameters: dose 10 mg/kg, route intraperitoneal; how it was run: as §3
[16] = Oral bioavailability in Wistar rat; format: ADME, organism-based; conditions: in vivo

`COc1ccc(N2CCN(CCCCNC(=O)c3ccc(-c4ccccn4)cc3)CC2)c(OC)c1` showed an EC50 [1] of 2840 nM.

Work on `COc1ccc(N2CCN(CCCCNC(=O)c3ccc(-c4ccccc4)cc3)CC2)c(OC)c1` yielded an EC50 [1] greater than 30000 nM.

`COc1ccccc1N1CCN(CCCCC(=O)Nc2ccc(-c3cccnc3)cc2)CC1` showed an EC50 [1] of 2470 nM.

In the case of `COc1ccc(N2CCN(CCCCNC(=O)c3ccc(-c4ccccc4C)cc3)CC2)c(OC)c1`, the EC50 [1] is reported as 5770 nM.

`CN(CCCCC(=O)Nc1ccc(-c2cccnc2)cc1)CCc1ccccn1` gave an EC50 [1] of 3270 nM.

`CC(=O)Nc1cccc(-c2ccc(NC(=O)CCCCN3CCCCC3)cc2)c1` showed an EC50 [1] of 120 nM.

Compound `O=C(CCCCN1CCCCC1)Nc1ccc2ncccc2c1` has an EC50 [1] of 5070 nM.

`COc1ccc(N2CCN(CCCCNC(=O)c3ccc(-c4ccccc4F)cc3)CC2)c(OC)c1` showed an EC50 [1] of 6030 nM.

In the case of `CCN(CC)C(=O)C1CCCN(CCCCC(=O)Nc2ccc(-c3cccnc3)cc2)C1` (stereo not drawn), the EC50 [1] is reported as greater than 30000 nM.

Work on `O=C(CCCCN1CCCCC1)Nc1ccc(-c2cccnc2)cc1` yielded an EC50 [1] of 530 nM.

With `O=C(CCCCN1CCCCC1)Nc1ccc(-c2ccc(F)cc2F)cc1` the EC50 [1] was 160 nM.

Work on `CN1CCN(CCCCC(=O)Nc2ccc(-c3cccnc3)cc2)CC1` yielded an EC50 [1] of 3560 nM.

For `COc1ccc(N2CCN(CCCCNC(=O)c3ccc(-c4ccccc4OC)cc3)CC2)c(OC)c1`, the EC50 [1] was 2910 nM.

`Cl.O=C(CCCCN1CCOCC1)Nc1ccc(-c2cccnc2)cc1` showed an EC50 [2] of 12000 nM, an Emax [3] of 88% and an inhibition [4] of 45%. For the same compound, the Cmax [5] was 244 ng/mL, the Activity (Rattus norvegicus [6]) was “Active” and the inhibition at 1 µM (hERG (KCNH2)) was 6%. The EC50 [1] was 1650 nM, the inhibition (Rattus norvegicus [7]) was “Active” and the Activity [8] was “Active”. The AUC (Rattus norvegicus [9]) was 347 ng·h/mL, the half-life [10] was 48 min and the Selectivity ratio [11] was “inactive”. For the same compound, the Activity [12] was “inactive”, the Ki [13] was 260 nM and the inhibition (Rattus norvegicus [14]) was “Active”. The Kp [15] was 2.5 and the bioavailability [16] was 57%.

With `CC(=O)c1cccc(-c2ccc(NC(=O)CCCCN3CCCCC3)cc2)c1` the EC50 [1] was 990 nM.

In the case of `CC(=O)N1CCCN(CCCCC(=O)Nc2ccc(-c3cccnc3)cc2)CC1`, the EC50 [1] is reported as 2660 nM.

`CC(C)Oc1ccccc1-c1ccc(NC(=O)CCCCN2CCCCC2)cc1` showed an EC50 [1] of 240 nM.

Work on `COc1ccc(N2CCN(CCCCNC(=O)c3ccc(Br)cc3)CC2)c(OC)c1` yielded an EC50 [1] greater than 30000 nM.

`COc1ccc(N2CCN(CCCCNC(=O)c3ccc([N+](=O)[O-])cc3)CC2)c(OC)c1` gave an EC50 [1] greater than 30000 nM.

Compound `CC(=O)N1CCN(CCCCC(=O)Nc2ccc(-c3cccnc3)cc2)CC1` has an EC50 [1] of 2780 nM.

With `O=C(CCCCN1CCCCC1)Nc1ccc(Br)cc1` the EC50 [1] was 1350 nM.

Work on `NC(=O)c1cccc(-c2ccc(NC(=O)CCCCN3CCCCC3)cc2)c1` yielded an EC50 [1] of 90 nM.

For `O=C(CCCCN1CCCCC1)Nc1cccc(Br)c1`, the EC50 [1] was 2070 nM.

For `O=C(CCCCN1CCCCC1)Nc1ccc2c(c1)OCO2`, the EC50 [1] was 10900 nM.

With `COc1ccc(N2CCN(CCCCNC(=O)c3ccc(-c4ccccc4Cl)cc3)CC2)c(OC)c1` the EC50 [1] was 3110 nM.

Compound `O=C(CCCCN1CCCCCC1)Nc1ccc(-c2cccnc2)cc1` has an EC50 [1] of 540 nM.

In the case of `Cc1cccc(NC(=O)CCCCN2CCCCC2)c1`, the EC50 [1] is reported as greater than 30000 nM.
